A selection: hits, their analogues and other compounds. The true share with any hit is near 3.1%.
RAM inhibit: inhibitors of the yeast RAM network, primary screen, dse1pr::URA3 reporter, 5-FOA selection. inhibition, % at 50 µM. actives 1.8% (n = 190,000). S. cerevisiae dse1pr::URA3 reporter, 5-FOA growth OD615, 2 d; analog-sensitive cbk1-as2 kinase mutant strain;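 active = inhibition above a set limit, 3 SD over mean compound inhibition, cut at about 8.4% in these data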;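 note: 0% = DMSO-only wells with no growth and 100% = 10 µM 1-NA-PP1 full growth; inhibition rescues growth on 5-FOA so higher OD means more RAM inhibition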
Insulin prom inh: inhibitors of insulin promoter-driven GFP, primary screen, imaging, TRM-6 cells, eGFP reporter, cell count; reporter expression induced with tamoxifen; inhibition, % at 2 µM; actives 0.9% (n = 130,000); AID 1273, 2008;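 active = inhibition above the mean plus 3 SD, with well images judged a real hit on visual review, cut at about 60% in these data, passing the limit was not always enough; inconclusive = inhibition over the cutoff but images rejected on review; inactive = inhibition not above the cutoff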
BB579 growth dn: growth inhibitors of yeast BB579 in restrictive medium, primary screen, yeast lifespan-shortening project, S. cerevisiae | inhibition, % at 10 µM | actives 0.51% (n = 140,000) | OD615, 48 h | AID 804, 2007;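 active = inhibition above a set limit, 3 SD over the mean compound inhibition, cut at about 44% in these data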
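Assay system – yeast BB579 (DeaD) · Dosing – single compound dose of 10 µM, 0.25% DMSO final · Detection – OD615 turbidity measurement · Buffer or medium – CSMM-D restrictive synthetic medium containing dextrose (glucose) · Benchmarks – positive control amphotericin B 10 µg/mL · Incubation – 48 h exposure, 30 °C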
Yeast life ext: compounds extending yeast replicative lifespan, primary screen, S. cerevisiae, OD615; inhibition of the nicotinamide effect, % at 10 µM; AID 775, 2007; S. cerevisiae growth with nicotinamide; deaD strain in restrictive glucose medium; actives 0.68% (n = 130,000);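 active = inhibition above a set limit, placed 3 SD over the median of all compounds, cut at about 26% in these data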;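 note: 0% = nicotinamide-treated wells and 100% = cells grown without nicotinamide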
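System: Modified budding yeast, DeaD strain | Buffer or medium: Restrictive glucose medium | Also added: 1.5 mM nicotinamide | Doses: 10 µM single point, 0.25% DMSO | Schedule: 48 h compound exposure at 30 °C, humidified | Detection: Absorbance at 615 nm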
Insulin prom up: insulin promoter activators in MIN6 cells, imaging, high-content screening, mouse beta cells; z-score at 5 µM; MIN6 insulin promoter-GFP reporter; stronger effect = higher value; actives 0.3% (n = 190,000);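 active = z-score above 3 at 5 µM with at least 500 cells counted in the well; inconclusive = wells under 500 cells, flagged as cytotoxic or low count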
* marks the source's active call; other numbers are inactive results; u = inconclusive; x = no result given.

SMILES	RAM inhibit	Insulin prom inh	BB579 growth dn	Yeast life ext	Insulin prom up
COc1ccc(NC(=O)c2sc3nc(-c4cccnc4)ccc3c2N)cc1	x	x	x	x	6*
COc1ccc(-n2c(SCC#N)nnc2-c2ccc(NS(=O)(=O)c3ccc(C)cc3)cc2)cc1	8.5*	x	-43.1	-5.4	-0.68
COc1ccc(C(=O)C23CC4CC(C2)CC(C(=O)c2ccc(OC)cc2)(C4)C3)cc1	9.1*	x	x	x	-0.22
COc1ccccc1N(CN1CCCC1=O)C(=O)c1c(F)cccc1F	1.8	x	-22.4	103.3*	-0.49
Cc1cccc(NC(=O)c2c(O)c3cccc4c3n(c2=O)CCC4)n1	0.4	45.5	-72.5	74.1*	x
CC(C)CNC(=O)COc1ccc(Sc2ccc(OCC(=O)NCC(C)C)cc2)cc1	5.4	-16.1	-9.0	0.0	-0.2
O=C(CSc1nnc(SCc2ccccc2)s1)N/N=C/C=C\c1ccco1	11.1*	-83.3	-22.2	-1.6	-0.23
COCc1ccc([C@@H]2C[C@H]3CN(Cc4ccccc4C)C(=O)[C@]34CCCN24)o1	-0.1	x	x	x	x
COc1cccc(C(=O)N2CCN(c3ncccn3)CC2)c1	2.1	x	-31.1	1.8	-0.16
Cc1nc(Nc2ccc3c(c2)OCO3)c2oc3ccccc3c2n1	0.5	81.8*	-58.1	-13.9	-0.48
CC/C(=C1/C(=O)CC(C)(C)C(C(=O)OC)C1=O)N1CCCC1 (configuration not stated)	0.8	21.7	-21.2	29.8*	-0.29
CC(=O)c1cc(-c2ccccc2)n(CC(=O)Nc2cc(C)cc(C)c2)c1C	0.7	-3.3	-21.0	-3.3	-0.83
CCCc1cc(=O)[nH]c(SCc2nc3ccccc3s2)n1	3.8	0.0	-20.3	-15.0	-0.06
CCc1ccc(C(=O)COC(=O)c2cc([N+](=O)[O-])ccc2NCCO)cc1	10.5*	-16.7	-42.6	-1.6	-2.69
CCOC(=O)C(C)Sc1ccc2nnc(CCNS(=O)(=O)c3ccc(C)cc3)n2n1 (configuration not stated)	1.2	x	x	x	-0.04
N#CCc1c(C#N)c(N)nc(Nc2ccccc2)c1C#N	x	x	x	x	-0.19
COc1ccc2cc3[n+](cc2c1OC)CCc1cc2c(cc1-3)OCO2	0.7	66.7*	-15.7	2.7	u
O=C(CCl)NC(=O)NC12CC3CC(CC(C3)C1)C2	0.7	58.1	15.2	35.0*	x
Cc1ccc(CCc2nnc(SCC(=O)Nc3cc(Cl)ccc3Cl)n2-c2ccccc2)o1	9.7*	-10.0	-26.5	2.1	-0.29
O=C(Nc1ccc(Cl)cn1)c1ccc(COc2ccccc2Br)o1	11.1*	43.8	x	x	-0.54
O=C(CCC(=O)OCC(=O)c1ccc(Cl)cc1Cl)Nc1cccc2cccnc12	4.1	-38.5	-54.0	-19.0	2.23
O=C(O)CC(=O)Nc1cc(Cl)ccc1O	-0.1	26.9	-41.6	-4.7	x
CCC(C)NC(=O)C1CCN(S(=O)(=O)c2cccc3cccnc23)CC1 (configuration not stated)	0.8	x	49.2*	-7.0	-0.12
COc1ccc(CN(C2CCCC2)S(=O)(=O)c2ccc(-n3cnnn3)cc2)cc1	7.5	82.8*	-39.5	-22.1	-0.17
C=Cc1ccc(CSc2cc(C)nc3nc(C)nn23)cc1	x	x	x	x	0.04
SMILES	RAM inhibit	Insulin prom inh	BB579 growth dn	Yeast life ext	Insulin prom up
CC(C)(C)CNc1cc(N2CCCC2)ccc1[N+](=O)[O-]	5.6	-125.8	-2.9	1.2	0.18
COc1ccc(-n2nnnc2SCC(N)=O)cc1	0.8	25.0	-37.5	-0.5	1.09
COc1cc(N(C)C)c([N+](=O)[O-])cc1C(=O)N1CCOCC1	0.8	x	x	x	0.33
Cc1c(Cl)c([N+](=O)[O-])nn1CCCC(=O)Nc1c(Cl)cccc1Cl	9.9*	20.0	-66.9	3.7	0.25
O=C1c2ccccc2NC(c2ccc(-c3cccc([N+](=O)[O-])c3)o2)N1O (configuration not stated)	0.7	38.5	26.8	2.3	-0.3
Cc1nn(C2CCS(=O)(=O)C2)c(Cl)c1/C=C/C(=O)OCC(=O)Nc1ccccc1OC(F)F (configuration not stated)	1.0	65.7*	-23.8	0.5	x
CC1CCCC2(C1)NC(=S)N(c1ccccc1)N2 (configuration not stated)	-1.6	40.0	87.1*	-32.1	1.61
CO/N=C/c1c(C(=O)OC)nn(-c2ccccc2)c1Cl	2.3	-39.5	x	x	-0.12
O=C(Cn1cnc2ccccc2c1=O)NCc1cccs1	2.0	-35.0	x	x	-0.37
CNC(=O)c1nc(C)c(C2(C)CC(c3cccc([N+](=O)[O-])c3)=NO2)s1 (configuration not stated)	x	x	x	x	-0.23
Cc1ccc(NC(=O)c2ccc(CSc3ccccn3)cc2)cc1	8.4*	0.0	-26.7	-12.3	x
CCc1ccc(/C=C/C(=O)c2cc(Br)ccc(=O)c2O)cc1	5.1	-2.9	88.6*	-10.0	0.2
Cc1ccc(NC(=O)ON=C2CCCC2)cc1	-0.1	-11.1	95.0*	-13.3	1.53
O=C(C1COc2ccccc2O1)N1CCOCC1 (configuration not stated)	1.5	21.4	-20.7	-7.4	0.32
CCN(CC)C(=S)SCC(=O)c1ccc(Br)cc1	-0.8	-381.2	-14.7	3.0	0.15
Cc1ccc(SCCNC(=S)Nc2cc(C)ccc2C)cc1	8.9*	24.1	7.9	-13.0	-0.61
COc1cc2c(cc1NC(=O)CSc1ccccc1)oc1ccccc12	10.6*	-20.0	-14.1	2.5	-0.02
COc1ccc(NS(=O)(=O)c2ccc(NC(=S)NC(=O)/C=C/c3ccccc3)cc2)nn1	3.6	-22.2	-31.7	-1.8	0.25
Cc1cc(/C=C2/NC(=O)N(Cc3ccccc3F)C2=O)c(C)n1-c1ccccn1	4.1	16.7	-52.3	5.7	0.33
O=C(Nc1cc(S(=O)(=O)Nc2ccccc2Cl)ccc1O)c1sc2cc(Cl)ccc2c1Cl	2.7	-27.8	x	x	0.44
CCOC(=O)c1c(C)oc2c1c(C=NCC1CCCO1)c(O)c1ccccc12 (configuration not stated)	6.0	0.0	-61.6	29.1*	0.09
COc1ccc(CCn2nnc(-c3ccc(NC(C)=O)c(Cl)c3)n2)cc1	1.7	0.0	-12.7	x	x
COc1cc2ccccc2cc1C(=O)OCC(=O)NC1CCS(=O)(=O)C1 (configuration not stated)	0.4	50.0	x	x	x
CCCCCCc1nc2ccccc2c(=O)n1NC(=O)c1c(O)c2cccc3c2n(c1=O)CC3	x	22.2	x	x	x
Cc1ccc(O)c(-c2cc(-c3ccccc3C)[nH]n2)c1	4.8	u	98.8*	-13.7	-0.43
CCNC(=S)N(CCc1c(C)[nH]c2ccc(C)cc12)Cc1cccs1	5.3	2.7	x	x	-0.05
COC1=CCC2([N+](=O)[O-])CN(CCO)CC1([N+](=O)[O-])C2 (configuration not stated)	0.3	-23.3	-45.1	11.3	3.03*
COc1ccc(Cn2nnc3c(=O)[nH]c(C(=O)NCCc4ccc(F)cc4)nc32)cc1OC	0.2	90.0*	-15.3	-10.7	1.86

From PubChem
